Experimental data from different studies.
Lines come from different studies, so protocols differ.
Target: Tyrosine-protein kinase TXK (TXK, Homo sapiens, UniProt P42681)
Sequence (P42681 1-527, as in one of the studies): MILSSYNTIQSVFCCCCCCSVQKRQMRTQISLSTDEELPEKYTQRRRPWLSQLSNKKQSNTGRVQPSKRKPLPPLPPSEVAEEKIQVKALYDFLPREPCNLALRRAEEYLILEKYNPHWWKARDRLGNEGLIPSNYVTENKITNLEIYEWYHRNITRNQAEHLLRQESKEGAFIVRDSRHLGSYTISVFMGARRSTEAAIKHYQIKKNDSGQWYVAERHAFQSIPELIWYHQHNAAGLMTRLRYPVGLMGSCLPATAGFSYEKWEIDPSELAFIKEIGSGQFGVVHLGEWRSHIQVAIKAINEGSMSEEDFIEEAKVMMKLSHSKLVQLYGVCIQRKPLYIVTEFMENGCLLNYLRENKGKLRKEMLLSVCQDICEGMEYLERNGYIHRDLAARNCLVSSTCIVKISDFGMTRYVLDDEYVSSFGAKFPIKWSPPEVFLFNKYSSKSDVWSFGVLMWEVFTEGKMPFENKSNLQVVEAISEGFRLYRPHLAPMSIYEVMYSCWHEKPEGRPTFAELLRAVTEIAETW

| SMILES | observed | method | concentration | remaining binding |
| --- | --- | --- | --- | --- |
| O=C(NCCCN1CCOCC1)c1ccc(Nc2nccc(-c3cc4ccccc4s3)n2)cc1 | binding | competition with immobilised ligand | 1 µM | 86% |
| C[C@@H](c1ccc(-n2cnc3c(N)ncnc32)cc1)N1CCc2nn(C)c(Cc3ccccc3)c2C1=O | binding | competition with immobilised ligand | 0.1 µM | 73% |
| C[C@@H]1CCN(c2nccc(-c3cnn4ncccc34)n2)C1 | binding |  | 1 µM | 100% |
| C[C@H](NC(=O)c1cnc2n1[C@](C)(Cc1ccc(C#N)cc1)C(=O)N2c1cc(Cl)c(F)c(Cl)c1)C(=O)NC1(c2ccccn2)CC1 | binding | competition with immobilised ligand | 1 µM | 90% |
| Cc1cnn2ncc(-c3ccnc(N(C)C)n3)c2c1 | binding |  | 1 µM | 100% |
| Cc1cc(-n2nc(Cc3cc(F)cc(C(F)(F)F)c3)nc2C)ccc1C(N)=O | binding | competition with immobilised ligand | 1 µM | 84% |
| O=C(NCCCN1CCOCC1)c1ccc(Nc2ncc(Cl)c(-c3ccc(Cl)s3)n2)cc1 | binding | competition with immobilised ligand | 1 µM | 99% |
| C[C@@H](c1cccc(C#N)c1)n1cc(Cl)cc(C(N)=O)c1=N | binding | competition with immobilised ligand | 1 µM | 68% |
| Cc1cnc(Nc2ccc(C(=O)N3CCC(N4CCCC4)CC3)cc2)nc1-c1cc2ccccc2s1 | binding | competition with immobilised ligand | 1 µM | 59% |
| F[C@@H]1CCN(c2nccc(-c3cnn4ncccc34)n2)C1 | binding |  | 1 µM | 73% |
| CCS(=O)(=O)c1cc2cc(C[C@@](O)(CC(C)(C)c3ccc(F)cc3C(N)=O)C(F)(F)F)[nH]c2cn1 | cell-free assay | competition with immobilised ligand | 1 µM | 97% |
| FC(F)(F)Oc1cccc(-c2cnc3ccc(-c4ccncc4)nn23)c1 | binding | competition with immobilised ligand | 5 µM | 55% |
| CNC(=O)[C@@H]1CC[C@@H](n2c(-c3ccc4cnccc4c3)nc3ccc(C(=O)NCc4cccc(C(N)=O)c4)cc32)C1 | binding | competition with immobilised ligand | 1 µM | 100% |
| CC(=O)c1c(NS(C)(=O)=O)c2cc(-c3ccc(Cl)cc3)c(-c3ccc(Cl)cc3Cl)nc2n(C)c1=O | cell-free assay | competition with immobilised ligand | 1 µM | 100% |
| O=C(NCC1CCOCC1)c1n[nH]cc1NC(=O)c1c(F)cccc1F | binding | competition with immobilised ligand | 1 µM | 100% |
| Nc1ncc2c(n1)-c1c([nH]c3ccc(C#CC4CC4)cc13)CCCC2 | binding | competition with immobilised ligand | 1 µM | 99% |
| CN(CCCC(F)(F)F)c1nccc(-c2cnn3ncccc23)n1 | binding |  | 1 µM | 87% |
| Cc1nc(N2CC[C@@H](O)C2)ncc1-c1cc(C(F)(F)F)cc2[nH]ncc12 | binding | competition with immobilised ligand | 1 µM | 100% |
| N[C@@H]1CCN(c2nccc(-c3cnn4ncccc34)n2)C1 | binding |  | 1 µM | 100% |
| COc1cnc(Nc2cccc(S(N)(=O)=O)c2)nc1N1CCN(c2ccccc2)C(=O)C1 | binding | competition with immobilised ligand | 1 µM | 100% |
| CCN1CCN(Cc2ccc(C(=O)Nc3ccc(C)c(Oc4ccc5c(c4)CC(=O)N5)c3)cc2C(F)(F)F)CC1 | binding | competition with immobilised ligand | 1 µM | 100% |
| CC1CCCN1c1nccc(-c2cnn3ncccc23)n1 (stereo not shown) | binding |  | 1 µM | 100% |
